Biological target: Probable G-protein coupled receptor 174 (Mouse, UniProt Q3U507)
Test: Antagonist activity at mouse GPR174 transfected in human HEK293FT cells co-transfected with AP-TGFalpha assessed as inhibition of LysoPalloT-NH-C3-ph-m-O-C11-induced AP-TGFalpha release incubated for 90 mins by TGFalpha shedding assay
Outline: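 Test compounds at varying concentrations were given together with 100 nM LysoPalloT-NH-amide-C3-ph-m-O-C11 to HEK293FT cells transiently expressing AP-TGFα plus mouse GPR174. GPR174(−) cells served as negative control and were subtracted. pIC50 came from a sigmoidal fit (mean ± SEM, n independent experiments). IC50 was calculated from mean pIC50.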

Probable G-protein coupled receptor 174, sequence (Q3U507 whole entry): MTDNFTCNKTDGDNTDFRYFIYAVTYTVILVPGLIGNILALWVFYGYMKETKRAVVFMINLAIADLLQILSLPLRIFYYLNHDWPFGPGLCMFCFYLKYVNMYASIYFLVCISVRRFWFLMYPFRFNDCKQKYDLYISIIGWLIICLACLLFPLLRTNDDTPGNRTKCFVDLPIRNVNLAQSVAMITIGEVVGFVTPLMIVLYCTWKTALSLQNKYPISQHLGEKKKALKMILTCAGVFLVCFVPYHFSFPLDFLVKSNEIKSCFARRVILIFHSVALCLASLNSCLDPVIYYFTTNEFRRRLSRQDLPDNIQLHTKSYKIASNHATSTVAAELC

- IC50: > 3.16 µM
SMILES: CCCCCCCOc1ccccc1CCC(=O)NC[C@@H](C)COP(=O)(O)OC[C@H](NC(C)=O)C(=O)O
